In ChEMBL document CHEMBL1121744, “Synthesis and antihypertensive activity of a series of 8-substituted 1-oxa-3,8-diazaspiro[4.5]decan-2-ones” (J Med Chem, 1981):
Values joined by “and” are separate entries in the source; they are usually repeats but may differ in a detail not shown here. Identical values can stand only once. Active and inactive are the calls of the source. The rule behind the calls is not given here.

Legend:
[1] = system: Canis familiaris; test: Percent inhibition of the pressor responses to 0.75 ug/kg iv norepinephrine in pentobarbital-anesthetized dogs for a dose of 1 mg/kg; format: functional; conditions: Canis lupus familiaris
Procedure, shortened: (§1)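 Pentobarbital-anesthetized dogs (35 mg/kg iv) with femoral arterial pressure recording. Epinephrine (1 μg/kg), norepinephrine (0.75 μg/kg) and phenylephrine (7.5 μg/kg) iv challenges were given about every 10 min before and after rising iv test doses, which were spaced 90 min apart. Value is % inhibition of the pressor response.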

[2] = system: Rattus norvegicus; test: Antihypertensive activity as percentage fall in systolic blood pressure in spontaneously hypertensive rats after a period of 4 hr for a dose of 50 mg/kg po; format: functional, Artery
Procedure, shortened: (§2)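 Male Okamoto-Aoki SHR, trained, in groups of four matched for mean systolic pressure; one group per run received water vehicle. Oral dosing in water (0.1 mL per 10 g) on two consecutive mornings. After the day-2 dose, rats were restrained at 30.0 ± 1.0 °C. Systolic pressure was read by tail cuff (inflated to 300 mmHg, first pulse) at 1–4 h. % fall is versus the untreated control group, by 1-tail t test (p ≤ 0.05).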

[3] = system: Rattus norvegicus; test: Percentage fall in systolic blood pressure in spontaneously hypertensive rats after 2 hr following 50 mg/kg p.o.; format: functional, Artery; conditions: route oral; procedure, shortened: as §2
[4] = system: Canis familiaris; test: Percent inhibition of the pressor responses to 7.5 ug/kg iv phenylephrine in pentobarbital-anesthetized dogs for a dose of 10 mg/kg; format: functional; conditions: Canis lupus familiaris; procedure, shortened: as §1
[5] = system: Canis familiaris; test: Percent inhibition of the pressor responses to 0.75 ug/kg iv norepinephrine in pentobarbital-anesthetized dogs for a dose of 5.0 mg/kg; format: functional; conditions: Canis lupus familiaris; procedure, shortened: as §1
[6] = system: Canis familiaris; test: Percent inhibition of the pressor responses to 7.5 ug/kg iv phenylephrine in pentobarbital-anesthetized dogs for a dose of 1 mg/kg; format: functional; conditions: Canis lupus familiaris; procedure, shortened: as §1
[7] = system: Canis familiaris; test: Percent inhibition of the pressor responses to 1 ug/kg iv Epinephrine in pentobarbital-anesthetized dogs for a dose of 0.1 mg/kg; format: functional; conditions: Canis lupus familiaris
Procedure, shortened: (§3)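 Dogs anesthetized with sodium pentobarbital 35 mg/kg iv; femoral artery cannulated for blood pressure, femoral vein for dosing. Epinephrine 1 μg/kg iv given at about 10-min intervals before and after increasing test doses. Test doses given iv at 90-min intervals. Result is per cent inhibition of the pressor response.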

[8] = system: Canis familiaris; test: Percent inhibition of the pressor responses to 7.5 ug/kg iv phenylephrine in pentobarbital-anesthetized dogs for a dose of 0.1 mg/kg; format: functional; conditions: Canis lupus familiaris; procedure, shortened: as §1
[9] = system: Canis familiaris; test: Change in mean arterial pressure in anesthetized dogs for a dose of 0.1 mg/kg; format: functional, Canis lupus familiaris, Artery
Procedure, shortened: (§4)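 Dogs anesthetized with sodium pentobarbital (35 mg/kg iv), femoral artery cannulated for pressure, ECG-triggered heart rate, femoral vein for dosing. Rising iv doses were given 90 min apart, and each dose is the full dose, not cumulative. Value is the maximal mean arterial pressure change 10–15 min after each dose, two dogs per compound, ±3 mmHg. Saline served as control.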

[10] = system: Canis familiaris; test: Change in mean arterial pressure in anesthetized dogs for a dose of 1 mg/kg; format: functional, Canis lupus familiaris, Artery; procedure, shortened: as §4
[11] = system: Canis familiaris; test: Change in mean arterial pressure in anesthetized dogs for a dose of 10 mg/kg; format: functional, Canis lupus familiaris, Artery; procedure, shortened: as §4
[12] = system: Canis familiaris; test: Percent inhibition of the pressor responses to 1 ug/kg iv Epinephrine in pentobarbital-anesthetized dogs for a dose of 10 mg/kg; format: functional; conditions: Canis lupus familiaris; procedure, shortened: as §3
[13] = (§5) Distribution coefficient between 1-Octanol and phosphate buffer at pH7.4; format: physicochemical; conditions: 1-octanol/phosphate buffer, pH 7.4
[14] = system: Canis familiaris; test: Percent inhibition of the pressor responses to 1 ug/kg iv Epinephrine in pentobarbital-anesthetized dogs for a dose of 1 mg/kg; format: functional; conditions: Canis lupus familiaris; procedure, shortened: as §1
[15] = system: Canis familiaris; test: Percent inhibition of the pressor responses to 0.75 ug/kg iv norepinephrine in pentobarbital-anesthetized dogs for a dose of 10 mg/kg; format: functional; conditions: Canis lupus familiaris; procedure, shortened: as §1
[16] = system: Rattus norvegicus; test: Percentage fall in systolic blood pressure in spontaneously hypertensive rats after 3 h following 50 mg/kg p.o.; format: functional, Artery; conditions: route oral; procedure, shortened: as §2
[17] = system: Rattus norvegicus; test: Antihypertensive activity as percentage fall in systolic blood pressure in spontaneously hypertensive rats after a period of 1 hr for a dose of 50 mg/kg; format: functional, Artery; procedure, shortened: as §2
[18] = system: Rattus norvegicus; test: The antihypertensive activity as percentage fall in systolic blood pressure in spontaneously hypertensive rats after a period of 3 hr for a dose of 75 mg/kg po; NS=Not significant; format: functional, organism-based; design: dose 75 mg/kg; conditions: Artery
Procedure, shortened: (§6)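 Male Okamoto-Aoki SHR, trained, in groups of four matched for systolic pressure, with a concurrent vehicle control group. Oral dosing on two consecutive mornings, in water as solution or suspension at 0.1 mL/10 g. On day 2 rats were restrained at 30.0 ± 1.0 °C. Tail-cuff systolic pressure, four traces per rat, read at each hour. Per cent fall versus control; 1-tail t test, p ≤ 0.05.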

[19] = system: Rattus norvegicus; test: The antihypertensive activity as percentage fall in systolic blood pressure in spontaneously hypertensive rats after a period of 2 hr for a dose of 75 mg/kg po; NS=Not significant; format: functional, organism-based; design: dose 75 mg/kg; conditions: Artery; procedure, shortened: as §6
[20] = as §5; format: physicochemical; conditions: 1-octanol/phosphate buffer, pH 7.4; remark: listed apart in the source
Procedure, shortened: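 Octanol/buffer distribution measured at pH 7.4 in phosphate with sodium chloride. Either HPLC (0.004 M) or shake flask.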

[21] = system: Rattus norvegicus; test: The antihypertensive activity as percentage fall in systolic blood pressure in spontaneously hypertensive rats after a period of 1 hr for a dose of 50 mg/kg po
[22] = system: Rattus norvegicus; test: The antihypertensive activity as percentage fall in systolic blood pressure in spontaneously hypertensive rats after a period of 4 hr for a dose of 75 mg/kg po; NS=Not significant; format: functional, organism-based; design: dose 75 mg/kg; conditions: Artery; procedure, shortened: as §6
[23] = system: Rattus norvegicus; test: The antihypertensive activity as percentage fall in systolic blood pressure in spontaneously hypertensive rats after a period of 4 hr for a dose of 25 mg/kg po; NS=Not significant; format: functional, organism-based; design: dose 25 mg/kg; conditions: Artery; procedure, shortened: as §2
[24] = system: Rattus norvegicus; test: The antihypertensive activity as percentage fall in systolic blood pressure in spontaneously hypertensive rats after a period of 1 hr for a dose of 25 mg/kg po; format: functional, Artery; procedure, shortened: as §2
[25] = system: Rattus norvegicus; test: The antihypertensive activity as percentage fall in systolic blood pressure in spontaneously hypertensive rats after a period of 3 hr for a dose of 25 mg/kg po; NS=Not significant; format: functional, organism-based; design: dose 25 mg/kg; conditions: Artery; procedure, shortened: as §2
[26] = system: Rattus norvegicus; test: The antihypertensive activity as percentage fall in systolic blood pressure in spontaneously hypertensive rats after a period of 2 hr for a dose of 25 mg/kg po; format: functional, Artery; procedure, shortened: as §2
[27] = system: Rattus norvegicus; test: Antihypertensive activity as percentage fall in systolic blood pressure in spontaneously hypertensive rats after a period of 4 hr for a dose of 50 mg/kg; format: functional, organism-based; design: dose 50 mg/kg; conditions: Artery; procedure, shortened: as §2
[28] = system: Rattus norvegicus; test: The antihypertensive activity as percentage fall in systolic blood pressure in spontaneously hypertensive rats after a period of 1 hr for a dose of 100 mg/kg po; format: functional, Artery; procedure, shortened: as §2
[29] = system: Rattus norvegicus; test: The antihypertensive activity as percentage fall in systolic blood pressure in spontaneously hypertensive rats after a period of 3 hr for a dose of 100 mg/kg po; format: functional, Artery; procedure, shortened: as §2
[30] = system: Rattus norvegicus; test: The antihypertensive activity as percentage fall in systolic blood pressure in spontaneously hypertensive rats after a period of 2 hr for a dose of 100 mg/kg po; format: functional, Artery; procedure, shortened: as §2
[31] = system: Rattus norvegicus; test: The antihypertensive activity as percentage fall in systolic blood pressure in spontaneously hypertensive rats after a period of 4 hr for a dose of 100 mg/kg po; format: functional, Artery; procedure, shortened: as §2

Cc1ccc(N(CC2=NCCN2)c2cccc(O)c2)cc1 [PHENTOLAMINE]
inhibition in vivo at 1 mg/kg [1]: > 100%
Decrease in blood pressure [2]: 16%
Decrease in blood pressure [3]: 30%
inhibition in vivo at 10 mg/kg [4]: 100%
inhibition in vivo at 5 mg/kg [5]: > 100%
inhibition in vivo at 1 mg/kg [6]: 86%
inhibition in vivo at 0.1 mg/kg [7]: 41%
inhibition in vivo at 0.1 mg/kg [8]: 42%
MAP [9]: -9 mmHg
MAP [10]: -11 mmHg
MAP [11]: -33 mmHg
inhibition in vivo at 10 mg/kg [12]: > 100%
logD [13]: 0.82
inhibition in vivo at 1 mg/kg [14]: > 100%
inhibition in vivo at 10 mg/kg [15]: > 100%
Decrease in blood pressure [16]: 19%
Decrease in blood pressure [17]: 37%

O=C1NC(Cc2ccccc2)C2(CCN(CCc3c[nH]c4ccccc34)CC2)O1 (stereo not drawn)
Decrease in blood pressure [18]: inactive
Decrease in blood pressure [19]: inactive
logD [20]: 2.68
Decrease in blood pressure [21]: 13%
Decrease in blood pressure [22]: inactive

CCN1CC2(CCN(CC(O)C3COc4ccccc4O3)CC2)OC1=O (stereo not drawn)
Decrease in blood pressure ([3]; 50 mg/kg): 18% and 15%
Decrease in blood pressure [23]: inactive
Decrease in blood pressure [24]: 18%
Decrease in blood pressure [25]: inactive
Decrease in blood pressure [26]: 9%
Decrease in blood pressure [16]: 11%
Decrease in blood pressure [17]: 32%

O=C1NCC2(CCN(CC(O)C3COc4ccccc4O3)CC2)O1 (stereo not drawn)
Decrease in blood pressure [27]: Not significant
Decrease in blood pressure [3]: 12%
Decrease in blood pressure [28]: 24%
Decrease in blood pressure [29]: 11%
Decrease in blood pressure [30]: 14%
Decrease in blood pressure [31]: 16%
logD [13]: 0.98
Decrease in blood pressure [16]: 21%
Decrease in blood pressure [17]: 28%
